Compounds with a hit are over-represented: about 4.6% of the library has one in this group of screens.
CHO parental Ca = counter-screen for OX1R antagonists: effect in parental CHO cells; parental CHO-K1, ATP-induced calcium, Fluo-8 fluorescence; inhibition, % at 5.6 µM; 330,000 compounds, 0.63% hits;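 active = inhibition above that plate's mean sample inhibition plus 3 SD, cut at about 26% in these data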
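Material: parental CHO cells / Compound: single nominal dose of 5.6 µM per compound / Signal: Fluo-8 fluorescence / Replicates: singlicate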
GPR7 antagonist = antagonists of human GPR7 (neuropeptides B/W receptor 1) | GPR7-expressing cells, fluorescence antagonist assay | 290,000 compounds, 1.1% hits | inhibition, % at 4.4 µM; in the data active = inhibition above about 16%, passing the limit was not always enough;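 also: cells stimulated with the agonist NPW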
TAAR1 antag = human TAAR1 antagonism; Q96RJ0; CHO RD-HGA16 TAAR1, Fluo-8 calcium fluorescence, antagonist; 360,000 compounds, 1.5% hits; inhibition, % at 3 µM;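 active = inhibition above a per-plate cutoff, the mean inhibition of test compounds on that plate plus 3 SD, cut at about 49% in these data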
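System: CHO RD-HGA16 cells bearing hTAAR1. Reagent: EC80 β-phenethylamine stimulus. Schedule: seeding 17-24 h prior, 75-min 37 °C, 30-min RT dye loading. Signal: Fluo-8 intracellular calcium dye fluorescence, real-time kinetic reads. Read-out: % inhibition from peak post-agonist over basal fluorescence ratio. Benchmarks: vehicle wells and EC80 agonist wells. Replicates: n of 1.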
TAAR1 agonist = human TAAR1 agonism | Q96RJ0 | CHO RD-HGA16 TAAR1, Fluo-8 calcium fluorescence; vehicle wells 0%, saturating PEA agonist 100% | activation, % at 3 µM | 360,000 compounds, 0.99% hits | AID 624467;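 active = activation above the mean activation of all test compounds in the run plus 3 SD, cut at about 38% in these data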
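Test system: RD-HGA16 (CHO) cells co-expressing Gα16 and hTAAR1; dosing: one-point dosing at 3 µM (nominal); timing: 17-24 h seeding, 75 min 37 °C dye, 30 min RT; signal: kinetic Fluo-8 calcium fluorescence; read-out basis: % activation relative to PEA EC100 response; controls: DMSO and PEA EC100; replicates: n 1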
OX1R antag-1 = blocks the human orexin 1 receptor. O43613. OX1R-expressing cells, FRET antagonist read-out. inhibition, % at 6.6 µM. 330,000 compounds, 1.8% hits. AID 485270; in the data active = inhibition mostly above about 38%, no sharp cut-off; inactive = mostly below about 40%
Target sequence (O43613 whole entry, looked up): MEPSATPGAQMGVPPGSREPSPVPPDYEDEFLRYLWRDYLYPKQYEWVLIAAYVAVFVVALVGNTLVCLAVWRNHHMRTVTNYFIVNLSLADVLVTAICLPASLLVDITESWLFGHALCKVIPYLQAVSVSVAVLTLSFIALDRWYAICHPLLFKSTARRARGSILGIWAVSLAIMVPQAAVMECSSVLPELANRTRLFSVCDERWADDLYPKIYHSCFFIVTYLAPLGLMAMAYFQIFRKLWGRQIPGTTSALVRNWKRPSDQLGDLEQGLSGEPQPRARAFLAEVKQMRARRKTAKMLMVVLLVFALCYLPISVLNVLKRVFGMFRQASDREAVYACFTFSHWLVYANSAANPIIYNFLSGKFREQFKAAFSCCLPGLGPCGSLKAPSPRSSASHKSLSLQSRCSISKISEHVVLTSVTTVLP
OX1R antag-2 = antagonists of human orexin 1 receptor; O43613; CHO/OX1R cells, Fluo-8 calcium fluorescence, orexin A; inhibition, % at 5 µM; 330,000 compounds, 0.43% hits; AID 434989;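 active = inhibition above its plate's threshold, mean inhibition of all tested compounds on the plate plus 3 SD, cut at about 37% in these data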
A number is an active result; n = inactive; x = no result given.

SMILES	CHO parental Ca	GPR7 antagonist	TAAR1 antag	TAAR1 agonist	OX1R antag-1	OX1R antag-2
O=C(NC(=S)N1CCCCC1)c1csc([N+](=O)[O-])c1	n	n	n	n	37	n
COc1ccc(C(=O)c2oc3ccccc3c2N)cc1	n	n	n	n	n	n
COc1ccc(CCn2c(=N)c(C(=O)NCC3CCCO3)cc3c(=O)n4ccccc4nc32)cc1 (stereo unspecified)	n	n	n	n	58	n
CN(C)S(=O)(=O)c1cccc(NC(=O)C2CCCN(C(=O)c3ccc(Cl)cc3)C2)c1 (stereo unspecified)	x	x	n	n	x	x
CC(C)CN(C(=O)COC(=O)c1cc2ccccc2oc1=O)C1CCS(=O)(=O)C1 (stereo unspecified)	x	n	x	x	x	x
COc1cc(OC)cc(C(=O)N[C@H](C(=O)OCC(=O)Nc2cccc(F)c2)C(C)C)c1	n	21	n	n	n	n
Cc1cccc(C(=O)c2cnc3ccccc3c2-c2ccccc2)c1	n	n	49.2	n	n	n
C[C@H](CO)N1C[C@H](C)[C@@H](CN(C)C(=O)Nc2ccccc2)Oc2c(NC(=O)Nc3ccccc3)cccc2C1=O	n	x	50	n	n	n
Cc1ccccc1C(=O)N[C@H](C(=O)N1CCC[C@H]1C(=O)NC1CCCC1)C1CCCCC1	x	x	n	n	x	x
O=S(=O)(c1ccccc1)N1CCC(O)(CSc2ccc(Cl)cc2)CC1	62	n	n	n	n	46
CC1(C)C(C=C(Cl)Cl)C1C(=O)Nc1ccc([N+](=O)[O-])cc1 (stereo unspecified)	49.6	n	n	n	n	n
COC(=O)c1ccc2nc(-c3cccc(Cl)c3)c(Cc3ccccc3C(F)(F)F)n2c1	x	x	n	n	x	x
Cc1c(NC(=O)/C(C#N)=C/c2ccc(-c3cccc(Cl)c3)o2)c(=O)n(-c2ccccc2)n1C	n	n	n	n	75	n
C=CCOC(=O)C1=C(C)N=C2SCCC(=O)N2C1c1ccc(OC(=O)c2ccco2)cc1 (stereo unspecified)	n	25.5	n	n	n	n
CCOC(=O)N1CCN(C(=O)c2cc(Cl)c(Cl)cc2C(=O)O)CC1	n	n	x	x	n	n
N=c1c(C(=O)NCC2CCCO2)cc2c(=O)n3ccccc3nc2n1C1CCCC1 (stereo unspecified)	n	n	n	n	45	n
N=c1oc2cc(O)ccc2cc1C(=O)Nc1ccccn1	n	n	x	x	84	n
CN1OC[C@@H]2CN(Cc3ccc(Cl)cc3)[C@H](c3cccc(Br)c3)C[C@@H]21	x	x	n	n	x	x
COCC(=O)OCC(=O)Nc1cc([N+](=O)[O-])ccc1Cl	x	n	n	n	x	x
O=P1(NC2CCCC2)OCC2(CO1)COP(=O)(NC1CCCC1)OC2 (stereo unspecified)	x	x	n	n	x	x
CCOC(=O)NC(NCC(O)c1ccccc1)(C(F)(F)F)C(F)(F)F (stereo unspecified)	n	n	56	67	n	n
COc1cccc(Nc2nnc(SCc3cc([N+](=O)[O-])cc4c3OCOC4)s2)c1	n	n	n	n	67.8	n
CS(=O)(=O)c1ccc(NCCc2ccccn2)c([N+](=O)[O-])c1	n	n	n	n	52	n
Cc1ccc(-n2nnnc2C(Cl)(Cl)c2nnnn2-c2ccc(C)cc2)cc1	48	n	n	n	n	55
CCCCCCC12C(=Cc3cc(C)ccc31)c1ccccc1C(CC(=O)NCc1ccccc1)N2C(=O)OC (stereo unspecified)	x	x	n	n	x	x
SMILES	CHO parental Ca	GPR7 antagonist	TAAR1 antag	TAAR1 agonist	OX1R antag-1	OX1R antag-2
Cc1ccc(-c2noc(CCC(=O)NCCCN3CCN(c4ccc(F)cc4)CC3)n2)cc1	n	n	n	n	n	n
O=C(CN1CCCCC1)Nc1nc(-c2ccc(F)c(F)c2)cs1	n	n	49	n	n	n
CCOC(=O)[C@]12CCCC=C1N(Cc1cccc3ccccc13)C(=O)[C@H](CC(=O)N1CCCCC1)C2	x	x	n	n	x	x
COCCCn1c(=N)c(C(=O)NCC2CCCO2)cc2c(=O)n3cccc(C)c3nc21 (stereo unspecified)	n	n	n	n	64.2	n
COc1ccccc1C(=O)N1CCC2CCN(C(=O)OC(C)(C)C)C2C1 (stereo unspecified)	x	x	n	n	x	x
CN(CCOc1ccc(-c2ccn(S(=O)(=O)c3c(Cl)cccc3Cl)n2)cc1)c1ccccn1	n	n	n	n	n	n
CC(C)N1CC(O)=C(c2nc3ccccc3[nH]2)C1=N	n	n	n	n	n	n
CN(C)c1ccc(S(=O)(=O)N2CCCCC2)cc1NC(=O)COc1ccccc1F	71	n	n	n	n	n
Cc1ccc(NC(=O)c2cc3ccccc3o2)nc1	n	x	n	n	n	n
COc1ccccc1CNC(=O)Nc1nc(C(N)Cc2ccc(Cl)cc2)cs1 (stereo unspecified)	x	x	50.7	44.7	x	x
Cc1ncc(CO)c(/C=N/NC(=O)c2ccc(O)cc2)c1O	n	n	n	n	n	n
O=C(COC(=O)c1ccc(-c2ccccc2)cc1)Nc1ccccc1-c1ccccc1	n	n	n	n	n	n
O=c1c2ccccc2nc(COc2ccccc2)n1/N=C/c1ccco1	n	n	n	n	n	n
CNS(=O)(=O)c1ccc(NC(=O)C2c3ccccc3Oc3ccccc32)cc1	n	n	n	n	n	n
COc1ccc(CCNCC(O)COc2cccc(Br)c2)cc1OC (stereo unspecified)	n	n	n	n	n	n
CCN(C(=O)COC(=O)CCc1ccccc1)c1ccccc1	n	n	n	n	n	n
COCCNc1ncnc2c1ncn2[C@H]1CN(Cc2ccco2)C[C@@H](CO)O1	x	x	n	n	x	x
CC(=O)c1ccc(OCC(=O)Nc2cccc(S(=O)(=O)N3CCCC3)c2)cc1	n	x	n	n	n	n
CCN1CCN(c2ccc(Nc3ccnc4ccccc34)cc2)CC1	n	x	n	n	29.9	n
CC1CCCC(C)N1C(=O)Cn1cnc2cc([N+](=O)[O-])ccc2c1=O (stereo unspecified)	n	n	n	n	114	n
Cc1ccsc1C1C=C(c2cccc(Br)c2)Nc2ncnn21 (stereo unspecified)	n	n	x	x	n	45
CNS(=O)(=O)c1cc(S(=O)(=O)NC)c2cccc3c2c1NC3=O	n	n	n	n	66	n
COc1ccc(CCNC(=O)c2cccc(C(=O)NCCc3ccc(OC)cc3)n2)cc1	n	x	54	n	n	n
Nc1nn(-c2ccccc2)c(N)c1N=Nc1ccc2c(c1)OCO2	n	23.6	n	n	n	n
O=CNc1cc(-c2ccsc2)cn2c(-c3ccccc3)cnc12	x	x	60	n	x	x
CC(=O)NNC(=O)CN1C(=O)/C(=C/c2ccccc2)SC1=S	n	21	n	n	n	n

Bioassay records deposited in PubChem BioAssay by The Scripps Research Institute Molecular Screening Center.
